Active and inactive are the calls of the source. The rule behind the calls is not given here.
Columns and labels:
Rattus norvegicus [1] = experiment: The concentration yielding a half maximal decrease of the DOPA was determined in rat brain striatum; Inactive at 3.1 umol/kg; assay type: functional, organism-based
[2] = target: T1, 5-hydroxytryptamine receptor 1A (Rattus norvegicus, UniProt P19327); experiment: Displacement of the radioligand [3H]8-OH-DPAT from 5-hydroxytryptamine 1A receptor
T1 sequence (P19327 whole entry): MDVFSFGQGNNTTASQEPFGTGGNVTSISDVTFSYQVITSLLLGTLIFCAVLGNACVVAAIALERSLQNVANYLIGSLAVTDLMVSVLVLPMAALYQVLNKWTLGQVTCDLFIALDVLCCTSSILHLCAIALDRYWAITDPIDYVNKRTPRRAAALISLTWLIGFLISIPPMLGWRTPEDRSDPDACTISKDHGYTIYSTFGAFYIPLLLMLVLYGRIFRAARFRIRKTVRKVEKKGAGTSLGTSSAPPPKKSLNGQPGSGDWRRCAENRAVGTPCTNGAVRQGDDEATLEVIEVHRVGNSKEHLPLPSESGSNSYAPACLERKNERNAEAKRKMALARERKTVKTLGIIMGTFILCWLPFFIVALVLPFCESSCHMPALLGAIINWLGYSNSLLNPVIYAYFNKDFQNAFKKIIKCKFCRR
Outline: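 Rat whole brain minus brain stem and cerebellum, washed membranes in 50 mM Tris pH 8.0 with 120 mM NaCl, 4 mM CaCl2, 4 mM MgCl2, 10 μM pargyline. Nonspecific with 10 μM 5-HT. IC50 by semilog linear regression, Ki via Cheng–Prusoff; 3–7 experiments, triplicates.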

Rattus norvegicus [3] = species: Rattus norvegicus; experiment: Log concentration to inhibit 5-HTP accumulation was determined in rat limbic system; assay type: functional
Outline: (§1)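 Reserpine-pretreated (5 mg/kg sc, 18 h) male Sprague-Dawley rats, 200–300 g; compounds in saline given sc. DOPA and 5-HTP in limbic system, striatum and hemispheres measured by HPLC with electrochemical detection. Dose–response curves of 4–6 doses (n = 4) per area, fitted to variable-slope sigmoid on log data to give ED50.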

Rattus norvegicus [4] = species: Rattus norvegicus; experiment: The concentration yielding a half maximal decrease of the 5-HTP was determined in rat brain striatum.; assay type: functional
Rattus norvegicus [5] = species: Rattus norvegicus; experiment: The concentration yielding a half maximal decrease of the DOPA was determined in rat limbic system.; assay type: functional
Rattus norvegicus [6] = species: Rattus norvegicus; experiment: Log concentration to inhibit 5-HTP accumulation was determined in rat brain striatum; assay type: functional; outline: as §1
Rattus norvegicus [7] = species: Rattus norvegicus; experiment: The concentration yielding a half maximal decrease of the 5-HTP was determined in rat limbic system.; assay type: functional
Rattus norvegicus [8] = species: Rattus norvegicus; experiment: The concentration yielding a half maximal decrease of the 5-HTP was determined in rat brain hemispheres.; assay type: functional
Rattus norvegicus [9] = species: Rattus norvegicus; experiment: Log concentration to inhibit 5-HTP accumulation was determined in rat brain hemispheres; assay type: functional; outline: as §1
Rattus norvegicus [10] = experiment: The concentration yielding a half maximal decrease of the DOPA was determined in rat brain hemispheres; Inactive at 3.1 umol/kg; assay type: functional, organism-based; outline: as §1
Rattus norvegicus [11] = species: Rattus norvegicus; experiment: Log concentration to inhibit DOPA accumulation was determined in rat limbic system; assay type: functional; outline: as §1
D(2) dopamine receptor = D(2) dopamine receptor (Rattus norvegicus, UniProt P61169); experiment: Displacement of the radioligand [3H]spiperone from D2 receptor
Outline: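 Rat striatal membranes in 50 mM potassium phosphate buffer, incubated with 0.5 nM [3H]spiperone (3 mg tissue) 10 min at 37 °C. Nonspecific binding defined with 10 μM 6,7-ADTN. IC50 converted to Ki by Cheng–Prusoff; 3–7 experiments, each concentration in triplicate.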

Rattus norvegicus [12] = experiment: Motor activity was measured by motility testing on injecting the compound subcutaneously into rats at the dose of 12.5 umol/kg; assay type: functional
Outline: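 Rats given reserpine 5 mg/kg sc 18 h beforehand, then test compound sc in neck (n = 4). Placed singly in photocell motility meters straight after dosing; counts recorded for 30 min, gross behaviour observed throughout. Value as counts/30 min with SEM.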

Rattus norvegicus [13] = experiment: The concentration yielding a half maximal decrease of the 5-HTP was determined in rat brain striatum; inactive at 50 umol/kg; assay type: functional, organism-based; outline: as §1
Rattus norvegicus [14] = experiment: The concentration yielding a half maximal decrease of the DOPA was determined in rat brain hemispheres; inactive at 50 umol/kg; assay type: functional, organism-based; outline: as §1
Rattus norvegicus [15] = experiment: The concentration yielding a half maximal decrease of the 5-HTP was determined in rat limbic system; inactive at 50 umol/kg; assay type: functional, organism-based; outline: as §1
Rattus norvegicus [16] = experiment: The concentration yielding a half maximal decrease of the DOPA was determined in rat brain striatum; inactive at 50 umol/kg; assay type: functional, organism-based
Rattus norvegicus [17] = experiment: The concentration yielding a half maximal decrease of the 5-HTP was determined in rat brain hemispheres; inactive at 50 umol/kg; assay type: functional, organism-based; outline: as §1
Rattus norvegicus [18] = experiment: The concentration yielding a half maximal decrease of the DOPA was determined in rat limbic system; inactive at 50 umol/kg; assay type: functional, organism-based
[19] = Half life in plasma after administration of 5 umol/kg dose intravenously; assay type: ADME, organism-based; conditions: iv
Outline: (§2)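 Male Sprague-Dawley rats, iv dosing. Blood sampled at intervals up to 12 h, plasma drug levels by GC/MS with internal standard and a 2–1000 pmol/mL standard curve in blank blood. AUC from total area of concentration–time curve; iv n = 3 (table values SEM, n = 4–6).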

Rattus norvegicus [20] = species: Rattus norvegicus; experiment: The concentration yielding a half maximal decrease of the DOPA was determined in rat brain striatum.; assay type: functional
[21] = Bioavailability in rats after 2 mg/kg (i.v.) and 10 mg/kg (p.o.) administration; assay type: ADME, organism-based; conditions: rat, in vivo, po
Rattus norvegicus [22] = species: Rattus norvegicus; experiment: The concentration yielding a half maximal decrease of the DOPA was determined in rat brain hemispheres; assay type: functional
[23] = Time taken to reach maximum concentration after administration of 5 umol/kg dose intravenously; assay type: ADME, organism-based; conditions: in vivo, iv
Outline: (§3)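 Male Sprague-Dawley rats, starved 18 h for the oral arm, dosed iv or po. Blood sampled at intervals up to 12 h. Compound measured by GC/mass spectrometry against an internal standard, with a standard curve over 2–1000 pmol/mL in blank blood. tmax read from concentration–time curves, n = 4–6.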

Rattus norvegicus [24] = species: Rattus norvegicus; experiment: Log concentration to inhibit DOPA accumulation was determined in rat brain hemispheres; assay type: functional; outline: as §1
Rattus norvegicus [25] = species: Rattus norvegicus; experiment: Log concentration to inhibit DOPA accumulation was determined in rat brain striatum; assay type: functional; outline: as §1
[26] = Time taken to reach maximum concentration after administration of 40 umol/kg dose perorally; assay type: ADME, organism-based; conditions: in vivo, po; outline: as §3
[27] = Maximum concentration in plasma after administration of 40 umol/kg dose perorally; assay type: ADME, organism-based; parameters: dose 40 umol/kg, route oral; conditions: po
Outline: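 Male Sprague-Dawley rats starved 18 h, dosed orally. Blood samples over up to 12 h, drug quantified by GC/MS against internal standard (2–1000 pmol/mL standard curve). Cmax read from concentration–time curve; SEM, n = 4–6.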

[28] = Area under the curve after intravenous administration at a dose of 5 umol/kg; assay type: ADME; conditions: in vivo; outline: as §2
[29] = Maximum concentration in plasma after administration of 5 umol/kg dose intravenously; assay type: ADME, organism-based; parameters: dose 5 umol/kg, route intravenous; conditions: iv; outline: as §2
Rattus norvegicus [30] = experiment: The concentration yielding a half maximal decrease of the DOPA was determined in rat limbic system; Partial response 50 umol/kg; assay type: functional, organism-based
Rattus norvegicus [31] = experiment: The concentration yielding a half maximal decrease of the DOPA was determined in rat brain striatum; Partial response 50 umol/kg; assay type: functional, organism-based
Rattus norvegicus [32] = species: Rattus norvegicus; experiment: The concentration yielding a half maximal decrease of the DOPA was determined in rat limbic system; assay type: functional
Rattus norvegicus [33] = species: Rattus norvegicus; experiment: The concentration yielding a half maximal decrease of the 5-HTP was determined in rat brain hemispheres; assay type: functional; outline: as §1
Rattus norvegicus [34] = species: Rattus norvegicus; experiment: The concentration yielding a half maximal decrease of the 5-HTP was determined in rat limbic system; assay type: functional; outline: as §1
Rattus norvegicus [35] = experiment: Motor activity was measured by motility testing on injecting the compound subcutaneously into rats at the dose of 0.02 umol/kg (1a) and 3.5 umol/kg (1b)
Rattus norvegicus [36] = species: Rattus norvegicus; experiment: The concentration yielding a half maximal decrease of the DOPA was determined in rat brain striatum; assay type: functional; outline: as §1
Rattus norvegicus [37] = species: Rattus norvegicus; experiment: The concentration yielding a half maximal decrease of the 5-HTP was determined in rat brain striatum; assay type: functional; outline: as §1
Rattus norvegicus [38] = experiment: The concentration yielding a half maximal decrease of the DOPA was determined in rat brain striatum; Partial response at 50 umol/kg; assay type: functional, organism-based
Rattus norvegicus [39] = experiment: The concentration yielding a half maximal decrease of the 5-HTP was determined in rat brain hemispheres; Partial response at 50 umol/kg; assay type: functional, organism-based; outline: as §1
Rattus norvegicus [40] = experiment: The concentration yielding a half maximal decrease of the DOPA was determined in rat limbic system; Partial response at 50 umol/kg; assay type: functional, organism-based

D(2) dopamine receptor, sequence (P61169 whole entry): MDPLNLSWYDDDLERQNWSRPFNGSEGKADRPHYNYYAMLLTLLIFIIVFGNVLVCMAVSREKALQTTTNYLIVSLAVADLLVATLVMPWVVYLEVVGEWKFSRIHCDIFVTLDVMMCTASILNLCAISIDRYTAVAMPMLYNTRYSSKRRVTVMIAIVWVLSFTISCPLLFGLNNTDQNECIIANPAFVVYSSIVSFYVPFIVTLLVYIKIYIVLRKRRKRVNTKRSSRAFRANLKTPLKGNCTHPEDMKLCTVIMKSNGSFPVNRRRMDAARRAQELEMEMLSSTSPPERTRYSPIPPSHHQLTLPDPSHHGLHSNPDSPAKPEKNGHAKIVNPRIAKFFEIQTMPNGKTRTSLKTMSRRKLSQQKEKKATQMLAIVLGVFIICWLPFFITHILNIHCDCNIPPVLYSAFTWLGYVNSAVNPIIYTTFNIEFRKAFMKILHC

| SMILES | Ki [2] [nM] | pED50 (Rattus norvegicus [3]) | pED50 (Rattus norvegicus [6]) | pED50 (Rattus norvegicus [9]) | pED50 (Rattus norvegicus [11]) | Ki (D(2) dopamine receptor) [nM] | Activity (Rattus norvegicus [12]) [Counts 30min-1] | ED50 (Rattus norvegicus [13]) | ED50 (Rattus norvegicus [14]) | ED50 (Rattus norvegicus [15]) | ED50 (Rattus norvegicus [17]) | also measured |
| --- | --- | --- | --- | --- | --- | --- | --- | --- | --- | --- | --- | --- |
| CCCN(CCC)[C@@H]1CCc2ccc3[nH]cc(C#N)c3c2C1 | 2.7 | 7.03 | 7.44 | 6.85 | 5.78 | 419 | – | – | – | – | – | ED50 (Rattus norvegicus [1]): inactive; ED50 (Rattus norvegicus [4]): 0.036 µmol/kg; ED50 (Rattus norvegicus [5]): 1.65 µmol/kg; ED50 (Rattus norvegicus [7]): 0.092 µmol/kg; ED50 (Rattus norvegicus [8]): 0.14 µmol/kg; ED50 (Rattus norvegicus [10]): inactive |
| CCCN(CCC)[C@@H]1CCc2ccc3[nH]ccc3c2C1 | – | – | – | – | – | – | 82 | – | – | – | – | – |
| CCCN(CCC)C1CCc2ccc3c(CC(F)(F)F)c[nH]c3c2C1 (stereo unspecified) | – | – | – | – | – | 2330 | 74 | inactive | inactive | inactive | inactive | ED50 (Rattus norvegicus [16]): inactive; ED50 (Rattus norvegicus [18]): inactive |
| CCCN(CCC)C1CCc2ccc3[nH]cc(C#N)c3c2C1 (stereo unspecified) | 1.8 | 6.77 | 6.65 | 6.35 | 5.98 | 439 | 317 | – | – | – | – | half-life [19]: 1.5 h; ED50 (Rattus norvegicus [20]): 3.2 µmol/kg; bioavailability [21]: 54%; ED50 (Rattus norvegicus [22]): 5.2 µmol/kg; Tmax [23]: 2 min; pED50 (Rattus norvegicus [24]): 5.29; ED50 (Rattus norvegicus [4]): 0.22 µmol/kg; pED50 (Rattus norvegicus [25]): 5.49; ED50 (Rattus norvegicus [5]): 1.05 µmol/kg; Tmax [26]: 2.25 h; ED50 (Rattus norvegicus [7]): 0.17 µmol/kg; ED50 (Rattus norvegicus [8]): 0.45 µmol/kg; Cmax [27]: 1500 nM; AUC [28]: 1115 pM/kg; Cmax [29]: 1730 nM |
| CCCN(CCC)C1CCc2ccc3c(c2C1)NCC3 (stereo unspecified) | 410 | – | – | – | – | 650 | – | inactive | inactive | inactive | inactive | ED50 (Rattus norvegicus [30]): Weak activity; ED50 (Rattus norvegicus [31]): Weak activity |
| CCCN(CCC)C1CCc2cc3c(C=O)c[nH]c3cc2C1 (stereo unspecified) | 4720 | 4.88 | 4.74 | 4.87 | 4.78 | 700 | – | – | inactive | – | – | ED50 (Rattus norvegicus [32]): 27.8 µmol/kg; ED50 (Rattus norvegicus [33]): 14 µmol/kg; ED50 (Rattus norvegicus [34]): 13 µmol/kg; Counts/30 min (Rattus norvegicus [35]): 172; ED50 (Rattus norvegicus [36]): 16.7 µmol/kg; ED50 (Rattus norvegicus [37]): 18 µmol/kg |
| CCCN(CCC)C1CCc2ccc3c(c2C1)N(C=O)CC3 (stereo unspecified) | 550 | – | – | – | – | > 16000 | – | inactive | inactive | inactive | inactive | ED50 (Rattus norvegicus [30]): Weak activity; ED50 (Rattus norvegicus [31]): Weak activity |
| CCCN(CCC)C1CCc2ccc3cc[nH]c3c2C1 (stereo unspecified) | 220 | – | – | – | – | 145 | 119 | inactive | inactive | inactive | – | ED50 (Rattus norvegicus [38]): Weak activity; ED50 (Rattus norvegicus [39]): Weak activity; ED50 (Rattus norvegicus [40]): Weak activity |
